SUMO1 PPI mod = alters human SUMO1 binding to SIM partners; P63165; SUMO1 binding to a labelled peptide, TR-FRET, 1 h; inhibition, % at 20 µM; 0.33% of 360,000 active; in the data active = inhibition above about 37%
Target sequence (P63165 whole entry, looked up): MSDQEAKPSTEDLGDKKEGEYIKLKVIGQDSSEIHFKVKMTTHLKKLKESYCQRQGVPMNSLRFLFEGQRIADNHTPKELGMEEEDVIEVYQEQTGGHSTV
HKDC1 inhibitor = HKDC1 (human) hexokinase inhibition; 0.16% of 340,000 active; recombinant HKDC1, G6PDH/diaphorase resazurin coupled fluorescence; Q2TB90; inhibition, % at 20 µM;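 active = inhibition above about 35% when tested at 20 µM, limit read from the data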;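 also: plate controls were DMSO wells with enzyme for no effect and DMSO wells lacking enzyme for full effect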
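System: Recombinant HKDC1 hexokinase | Amount: HKDC1 at 5 µg/mL | Reagent: Glucose with 1 mM ATP | Doses: Single 20 µM dose | Incubation: Reaction time 90 min, room temperature, protected from light | Signal: Coupled resazurin fluorescence, excitation 525 nm, emission 613 nm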
Scp-1 inhibitor = inhibitors of human Scp-1 phosphatase; Recombinant Scp1, phosphopeptide, malachite green phosphate absorbance; AID 493091; Q9GZU7; 0.88% of 340,000 active; inhibition, % at 20 µM;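 active = inhibition above about 50% at 20 µM, limit read from the data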;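 also: plate controls were DMSO wells with enzyme for no effect and wells lacking enzyme for full effect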
Target sequence (Q9GZU7 76-261 limits assumed): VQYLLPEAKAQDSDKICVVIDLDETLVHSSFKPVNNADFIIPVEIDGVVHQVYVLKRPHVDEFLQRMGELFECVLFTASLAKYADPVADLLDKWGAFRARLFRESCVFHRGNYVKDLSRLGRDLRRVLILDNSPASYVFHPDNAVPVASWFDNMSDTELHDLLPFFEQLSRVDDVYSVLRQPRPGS
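Assay system: SCP-1 catalytic fragment, aa 76-261 | Buffer or medium: Tris acetate buffer pH 5.5 with MgCl2 and Tween-20 | Compound: One concentration, 20 µM, with 1.0% DMSO | Also added: Phospho 17-mer peptide substrate | Signal: Absorbance at 630 nm | Incubation: 45 min enzyme reaction at room temperature | Measure: % inhibition of SCP-1 phosphate liberation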
LMPTP block = blocks human LMPTP phosphatase | P24666 | 0.22% of 360,000 active | inhibition, % at 20 µM | recombinant LMPTP-A, OMFP fluorogenic substrate, fluorescence intensity | AID 651560;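 active = compounds that cut the enzyme signal by at least half of the control window in the single-dose screen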;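 also: plate controls were DMSO wells with enzyme plus substrate for no effect and substrate without enzyme for full effect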
Target sequence (P24666 whole entry, looked up): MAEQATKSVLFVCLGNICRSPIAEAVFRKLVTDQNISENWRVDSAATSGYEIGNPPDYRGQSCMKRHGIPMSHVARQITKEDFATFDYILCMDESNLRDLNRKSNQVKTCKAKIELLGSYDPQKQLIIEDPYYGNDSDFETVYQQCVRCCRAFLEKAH
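Test system – LMPTP-A phosphatase enzyme · Quantity – 0.625 nM LMPTP-A final · Reagent – OMFP substrate, 400 µM final · Dosing – one test concentration per compound, 20 µM, with 3% DMSO overall · Timing – 50 min enzyme reaction at room temperature, protected from light · Detection – fluorescence intensity · Controls – substrate-only low control, DMSO enzyme-plus-substrate high control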
STEP inh = blocks human striatal-enriched tyrosine phosphatase; P54829; recombinant STEP, OMFP fluorogenic substrate, fluorescence; inhibition, % at 20 µM; 0.25% of 360,000 active;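 active = inhibition at 20 µM, scaled per plate between control wells, above about 37%, limit read from the data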;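 also: 0% = DMSO with enzyme and substrate and 100% = substrate only without enzyme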
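Also added – OMFP at 25 µM · Test system – STEP tyrosine phosphatase · Technique – FITC-channel fluorescence of OMFP product · Schedule – 20 min at room temperature, dark · Evaluation – control-normalized % inhibition with plate pattern correction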
DNMT1 block = inhibitors of human DNMT1. P26358. DNMT1 molecular beacon, Hinp1I cleavage, fluorescence. inhibition (reported as % activation of signal), % at 10 µM. 0.83% of 360,000 active. AID 588458; in the data active = inhibition above about 50%
HKDC1 act conf = HKDC1 (human) activation, single-dose confirmed; shares compounds with HKDC1 inhibitor; recombinant HKDC1, G6PDH/diaphorase resazurin fluorescence; active compounds read low; inhibition, % at 20 µM; 14% of 740 active; AID 504708;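 active = inhibition at or below a set negative limit, negative inhibition meaning the enzyme was activated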
Beacon interf DR = beacon fluorescence artifact, dose response counter-screen. AID 602382. molecular beacon fluorescence, spectral interference counter-screen. shares compounds with DNMT1 block. 200 tested, under 10 active. IC50, µM
DNMT1 inh conf = confirmation of human DNMT1 inhibitors; 8% of 2,300 active; DNMT1 molecular beacon HinP1I cleavage, fluorescence; AID 602385; inhibition, % at 10 µM; shares compounds with DNMT1 block;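 active = average inhibition of at least 30% in the single-concentration confirmation test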
DNMT1 interf = shows spectral interference in the DNMT1 beacon assay; shares compounds with DNMT1 block; DNMT1 molecular beacon spectral interference counterscreen, fluorescence 485/520; activation (fluorescence interference), % at 10 µM; 1% of 2,300 active;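 active = activation of at least 30% at 10 µM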;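 also: DNMT1 catalytic domain with a HinP1I cleavage step and a FAM/dabcyl DNA beacon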
STEP inh conf = confirmation of human STEP phosphatase inhibitors | shares compounds with STEP inh | recombinant STEP, OMFP fluorogenic substrate, fluorescence | inhibition, % at 20 µM | 32% of 520 active | AID 623866;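 also: 0% = enzyme with substrate plus DMSO and 100% = substrate without enzyme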
The depositor's hits bear a star; . = not tested or not shown; + = active, no number. Sampled rows, rich in hits. Any-hit rate of the full collection: about 1.8%. Unless noted, no rule for the calls is given here.

SMILES	SUMO1 PPI mod	HKDC1 inhibitor	Scp-1 inhibitor	LMPTP block	STEP inh	DNMT1 block	DNMT1 inh conf	DNMT1 interf	others
COc1cc(/C=C2\C(=O)N(c3ccc(NC(C)=O)cc3)N=C2c2ccccc2)ccc1O	-5	3	-1	2	5	-4	.	.
CC(C)c1onc(C(=O)NC(C)c2ccccc2)c1[N+](=O)[O-] (stereo not drawn)	-4	9	-3	0	2	92*	2	1
O=C(c1ccc(Cl)cc1)C1CCN(C(=O)c2ccccc2)CC1	5	0	-7	0	0	89*	0	3
O=[N+]([O-])c1ccc(N/N=C/c2ccc(O)c(O)c2O)c(S(=O)(=O)N2CCOCC2)c1	22	38*	3	67*	6	62*	-2	-1	HKDC1 act conf=9
CCOC(=O)C1=C(C)N=c2sc(=Cc3ccc(OCC(=O)O)cc3)c(=O)n2C1c1ccc(Cl)cc1 (stereo not drawn)	44*	.	.	76*	10	92*	99*	-5	Beacon interf DR=>99
O=C1CSC(=S)N1N=Cc1ccccc1O	-3	-42	2	1	7	-7	.	.	HKDC1 act conf=-9
O=c1[nH]c(=O)c2nc3c4ccccc4c4ccccc4c3nc2[nH]1	84*	37*	26	13	0	79*	4	-1	HKDC1 act conf=-2
O=C(C1=C(O)C(=O)N(c2nc3ccc(Cl)cc3s2)C1c1ccco1)c1ccco1 (stereo not drawn)	40*	36*	64*	60*	28	90*	12	4	HKDC1 act conf=-23
COC(=O)c1ccc2nc(-c3ccco3)c(Cc3cccc(F)c3)n2c1	-1	.	.	2	0	-7	.	.
Cn1cc(/C=N/NC(=O)c2cccc([N+](=O)[O-])c2)c2ccccc21	34	-12	-7	2	2	-2	.	.
CCCCc1c(C)nc2ccc(OC)cc2c1SCCC(=O)O	7	1	17	2	0	66*	5	3
CC(=O)c1oc2ccccc2c1NC(=O)COC(=O)c1ccc(-n2nc(C)cc2C)cc1	-1	-3	16	19	0	54*	1	3
O=C(O)c1nn(Cc2ncc(-c3cccc(Cl)c3)o2)c(=O)c2ccccc12	-6	5	-5	1	2	-10	.	.
CN(CC(=O)Nc1ccccc1Br)C(=O)CN1CCN(Cc2ccc(Cl)cc2)CC1	0	-2	-13	-1	0	-1	.	.
COc1ccc(N(C(C)=O)S(=O)(=O)c2cccs2)cc1	-2	5	0	-1	0	-18	.	.
O/N=C1/C2C3C(Br)C4C5CC(C1C53)C24 (stereo not drawn)	-4	-13	-3	-1	-2	0	.	.
Cc1ccc(NC(=O)CN2C(=O)S/C(=C\c3cccn3-c3cccc(C(=O)O)c3)C2=O)c(C)c1	9	33	84*	48	71*	85*	69*	-5	HKDC1 act conf=-23;Beacon interf DR=>99
Cc1ccc(-c2nnc(SCC(=O)Nc3sc(C)c(C)c3C#N)n2C)cc1	-1	-5	-9	-1	-8	52*	3	-4
COc1ccccc1Nc1nnc(SCc2nnc(-c3cc(OC)c(OC)c(OC)c3)o2)s1	3	35	-7	1	-1	-13	.	.	HKDC1 act conf=33
CCN1C(=O)N[C@H](c2ccccc2)C(C(C)=O)=C1C	6	-3	-9	-1	1	2	.	.
Cn1cnnc1SCC(=O)Nc1ccccc1	2	-1	-6	-2	0	0	.	.
O=C(O)c1ccc2nc(-c3ccco3)c(-c3ccco3)nc2c1	40*	12	47	6	34	100*	5	2
CC(C)CC(NC(=O)C1CCC(=O)N1C(=O)OCc1ccccc1)C(=O)NC(Cc1ccccc1)C(N)=O (stereo not drawn)	8	-7	3	-1	-2	22	.	.
COc1cccc(-c2ncc3ccccc3c2COC(=O)c2cccc(Br)c2)c1	-3	8	11	4	2	-7	.	.
CCC/C(=N\NC(=O)c1cccc(C)c1)c1ccccc1	0	-10	-5	0	-3	-1	.	.
SMILES	SUMO1 PPI mod	HKDC1 inhibitor	Scp-1 inhibitor	LMPTP block	STEP inh	DNMT1 block	DNMT1 inh conf	DNMT1 interf	others
COc1ccc(-c2nc3c(C(=O)NCCN(C)C)cccc3c3ccccc23)cc1	-30	39*	10	-1	1	59*	22	-1	HKDC1 act conf=37
CCN(CC)S(=O)(=O)c1ccc(N/N=C(\C)c2ccc(OC)cc2O)nc1	6	31	3	2	3	-2	.	.	HKDC1 act conf=20
O=C(Nc1ccc(F)cc1)C(c1cccc(F)c1)N1CCN(C(=O)c2ccco2)CC1 (stereo not drawn)	-5	.	.	1	.	.	.	.
N#Cc1c(SCC(=O)Nc2nc3ccc(Br)cc3s2)sc2c(O)cc(=O)[nH]c12	31	34	54*	53*	22	80*	27	-4	HKDC1 act conf=45;Beacon interf DR=>99
NS(=O)(=O)c1ccc(NC(=O)COC(=O)c2ccc([N+](=O)[O-])s2)cc1	10	3	-4	0	-2	70*	70*	-2	Beacon interf DR=>99
Cc1nnc(SC(=O)N2c3ccccc3Sc3ccccc32)s1	0	33	-10	2	4	18	.	.	HKDC1 act conf=-11
CC(=NNC(=S)N1CC2CCC(CC2)C1)c1cccc(C)n1	-2	-47	-2	2	59*	0	.	.	HKDC1 act conf=-52*;STEP inh conf=+
CSC1=NSC2=NC(=O)/C(=C/c3coc4ccccc4c3=O)C(=N)N12	5	2	-11	-1	-80	-6	.	.
O=C(N/N=C1/C(=O)c2cccc3cccc1c23)c1ccc(Cl)cc1	71*	43*	95*	94*	99*	96*	0	-7	HKDC1 act conf=-2
COc1cc(/C=N/NC(=O)c2cc(-c3ccc4c(c3)OCO4)n[nH]2)ccc1O	6	13	-1	1	-1	1	.	.
COc1ccc2cc3c(N)c(C(=O)NCc4ccco4)sc3nc2c1	-2	9	0	2	1	4	.	.

High-throughput results (PubChem)
